{"source": "paper PMC5504481", "about": "(Clinical and Translational Science, 2017)", "key": {"OATP1B1 [1]": {"molecular_target": "T1, OATP1B1 (Homo sapiens, UniProt Q9Y6L6)", "T1 sequence (Q9Y6L6 1-691)": "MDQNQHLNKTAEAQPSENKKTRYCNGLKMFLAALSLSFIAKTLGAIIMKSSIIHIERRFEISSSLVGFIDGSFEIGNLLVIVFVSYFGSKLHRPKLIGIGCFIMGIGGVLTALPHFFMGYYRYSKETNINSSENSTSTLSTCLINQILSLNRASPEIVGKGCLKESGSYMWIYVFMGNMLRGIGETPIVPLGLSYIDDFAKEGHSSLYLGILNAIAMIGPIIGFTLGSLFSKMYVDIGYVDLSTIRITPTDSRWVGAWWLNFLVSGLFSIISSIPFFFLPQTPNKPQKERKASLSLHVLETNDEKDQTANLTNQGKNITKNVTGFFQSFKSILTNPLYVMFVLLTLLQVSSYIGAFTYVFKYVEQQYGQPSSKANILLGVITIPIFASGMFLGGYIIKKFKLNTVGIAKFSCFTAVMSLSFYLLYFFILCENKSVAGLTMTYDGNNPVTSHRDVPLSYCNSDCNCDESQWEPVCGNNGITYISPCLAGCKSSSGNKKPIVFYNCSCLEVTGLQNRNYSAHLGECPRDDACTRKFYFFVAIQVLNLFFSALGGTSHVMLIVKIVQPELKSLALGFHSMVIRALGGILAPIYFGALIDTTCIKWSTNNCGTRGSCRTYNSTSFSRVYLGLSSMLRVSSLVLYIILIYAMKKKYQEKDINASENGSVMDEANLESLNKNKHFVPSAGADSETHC", "type": "cell-based", "settings": "for Transport rate in OATP1B1-transfected cells without rifampin: in 15 min, HEK293"}, "Oatp1b2": {"molecular_target": "T2, Oatp1b2 (Mus musculus, UniProt Q9JJL3)", "T2 sequence (Q9JJL3 1-689)": "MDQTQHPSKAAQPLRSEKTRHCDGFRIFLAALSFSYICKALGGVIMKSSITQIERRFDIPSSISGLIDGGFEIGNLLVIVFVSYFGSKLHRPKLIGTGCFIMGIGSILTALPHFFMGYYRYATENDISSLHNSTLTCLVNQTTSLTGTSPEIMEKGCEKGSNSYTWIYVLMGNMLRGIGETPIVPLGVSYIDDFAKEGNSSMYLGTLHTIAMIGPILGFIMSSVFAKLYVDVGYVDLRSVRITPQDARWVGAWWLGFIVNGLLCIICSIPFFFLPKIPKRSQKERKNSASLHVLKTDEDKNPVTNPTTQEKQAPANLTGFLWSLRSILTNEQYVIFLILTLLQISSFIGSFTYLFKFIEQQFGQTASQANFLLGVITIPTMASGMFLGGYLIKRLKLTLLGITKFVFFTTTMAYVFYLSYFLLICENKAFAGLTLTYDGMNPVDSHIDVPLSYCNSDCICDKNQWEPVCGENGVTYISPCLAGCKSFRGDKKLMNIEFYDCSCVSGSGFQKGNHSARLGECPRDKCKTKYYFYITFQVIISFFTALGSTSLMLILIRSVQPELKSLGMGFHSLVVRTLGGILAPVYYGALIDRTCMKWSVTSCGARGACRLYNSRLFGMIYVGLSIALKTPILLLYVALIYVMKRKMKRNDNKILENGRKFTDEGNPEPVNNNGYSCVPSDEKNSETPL", "type": "cell-based", "settings": "for Transport rate in Oatp1b2-transfected cells without rifampin: in 15 min, HEK293"}, "[2]": {"type": "in vivo, mice", "settings": "for Effect of Oatp1b2-deficiency and/or rifampin pretreatment on plasma levels: mice, rifampin 20 mg/kg", "summary_of_the_method": "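Female DBA1/lacJ mice, knockout and age-matched wildtype, n=4 per group, fasted 3 h before and during the study. Rifampin was given i.v. 5 min before sorafenib gavage in Cremophor EL/ethanol (1:1) diluted 1:4 with water. Plasma was sampled at 0.25–7.5 h and liver at 7.5 h. Analytes were measured by LC-MS/MS. Liver was normalized to plasma; geometric means (95% CI) were compared by ANOVA.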"}, "[3]": {"type": "in vivo, human"}, "[4]": {"settings": "oral sorafenib, humans; cited from earlier work"}, "[5]": {"settings": "cited from earlier work"}, "[6]": {"assay": "Adverse events and laboratory tests during the clinical study", "type": "in vivo, human", "settings": "patients on sorafenib; rifampin 600 mg x 2, midazolam 2.5 mg i.v.", "summary_of_the_method": "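Sorafenib-treated patients were at steady state (≥14 days on the same dose) with creatinine <1.25×ULN, bilirubin <1.25×ULN, aminotransferases <5×ULN and PT ≤1.5×ULN or INR <1.5 at entry. Rifampin was given fasting the day before and the day of sampling, 1 h before sorafenib. Sorafenib dose changes and CYP3A4-affecting comedication were barred. Adverse events were graded by CTCAE v4.03.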"}, "OATP1B1 [7]": {"molecular_target": "T1, OATP1B1", "assay": "Transcellular", "type": "cell-based", "settings": "rifampin 100 μM; SG 1 μM; MDCKII-OATP1B1"}, "OATP1B1 [8]": {"test_system": "OATP1B1", "settings": "cited from earlier work"}, "[9]": {"settings": "patients, with versus without rifampin"}, "[10]": {"settings": "rifampin preincubation 30 μM (legend: 20 μM), SG 10 μM, 15 min"}, "[11]": {"settings": "rifampin preincubation 30 μM, E2G 0.1 μM, 15-min incubation"}}, "note": "Where “and” joins values, the source holds several entries; their conditions need not be identical. Equal entries are not always repeated."}
{"smiles": "C[C@]12CC[C@@H]3c4ccc(O)cc4CC[C@H]3[C@@H]1CC[C@@H]2O[C@@H]1O[C@H](C(=O)O)[C@@H](O)[C@H](O)[C@H]1O", "note": "[E2G, estradiol‐17β‐D‐glucuronide]", "values": [{"measurement": "Transport rate in OATP1B1-transfected cells without rifampin", "setting": "OATP1B1 [1]; E2G 0.1 μM, SG 10 μM", "value": 4.77, "unit": "pmol/mg protein"}, {"measurement": "Transport rate in Oatp1b2-transfected cells without rifampin", "setting": "Oatp1b2; E2G 0.1 μM, SG 10 μM", "value": 26.73, "unit": "pmol/mg protein"}]}
{"smiles": "CNC(=O)c1cc(Oc2ccc(NC(=O)N(c3ccc(Cl)c(C(F)(F)F)c3)[C@@H]3O[C@H](C(=O)O)[C@@H](O)[C@H](O)[C@H]3O)cc2)ccn1", "note": "[SG, sorafenib‐β‐D‐glucuronide]", "values": [{"measurement": "Transport rate in OATP1B1-transfected cells without rifampin", "setting": "OATP1B1 [1]; E2G 0.1 μM, SG 10 μM", "value": 57.46, "unit": "pmol/mg protein"}, {"measurement": "Transport rate in Oatp1b2-transfected cells without rifampin", "setting": "Oatp1b2; E2G 0.1 μM, SG 10 μM", "value": 770.17, "unit": "pmol/mg protein"}, {"measurement": "Increase in SG AUC0-7.5h with Oatp1b2-deficiency", "setting": "[2]; Oatp1b2(-/-) versus wildtype mice, sorafenib 10 mg/kg oral", "value": 8, "unit": "fold"}, {"measurement": "Reduction of liver-to-plasma ratio of SG", "setting": "[2]; wildtype mice pretreated with rifampin 20 mg/kg, 7.5 h after sorafenib 10 mg/kg", "value": "~90", "unit": "%"}, {"measurement": "Increase of SG levels by rifampin in humans", "setting": "[3]; humans", "value": "~2", "unit": "fold"}, {"measurement": "Mean metabolic ratio of SG to sorafenib during rifampin administration", "setting": "[3]; [9]", "value": "significantly increased"}, {"measurement": "Detection of SG in feces", "setting": "[4]", "value": "not detectable"}, {"measurement": "Mean steady-state (trough) concentration (Css)", "setting": "[5]; 16 cancer patients, sorafenib 90 mg/m^2 oral, days 7, 13 and 21", "value": 954, "unit": "ng/mL"}]}
{"smiles": "CNC(=O)c1cc(Oc2ccc(NC(=O)Nc3ccc(Cl)c(C(F)(F)F)c3)cc2)cc[n+]1[O-]", "note": "[Sorafenib N-oxide, sorafenib‐N‐oxide]", "values": [{"measurement": "Effect of Oatp1b2-deficiency and/or rifampin pretreatment on plasma levels", "setting": "[2]; sorafenib 10 mg/kg oral", "value": "did not substantially affect"}, {"measurement": "Extent of sorafenib-N-oxide formation between treatment cycles", "setting": "[3]; [9]", "value": "not different"}]}
{"smiles": "CNC(=O)c1cc(Oc2ccc(NC(=O)Nc3ccc(Cl)c(C(F)(F)F)c3)cc2)ccn1", "note": "[Sorafenib, sorafenib]", "values": [{"measurement": "Effect of Oatp1b2-deficiency and/or rifampin pretreatment on plasma levels", "setting": "[2]; sorafenib 10 mg/kg oral", "value": "did not substantially affect"}, {"measurement": "Fraction of the dose eliminated as oxidative metabolites", "setting": "[4]", "value": "less than 5%"}, {"measurement": "Fraction of the dose eliminated as sorafenib-β-D-glucuronide (SG)", "setting": "[4]", "value": 15, "unit": "%"}, {"measurement": "Influence of the CYP3A4 inhibitor ketoconazole on PK", "setting": "[5]; healthy male volunteers, single-dose sorafenib", "value": "no influence"}, {"measurement": "Variation in exposure between patients receiving the same therapeutic regimen", "setting": "[5]; oral sorafenib", "value": "up to 90%"}, {"measurement": "Decrease in systemic exposure with neomycin", "setting": "[5]; ref Nexavar package insert", "value": "more than 50%"}]}
{"smiles": "COc1ccccc1Oc1c(NS(=O)(=O)c2ccc(C(C)(C)C)cc2)nc(-c2ncccn2)nc1OCCO", "note": "[bosentan]", "values": [{"measurement": "Change in systemic exposure with extended rifampin exposure", "setting": "[5]; rifampin 600 mg once daily for 6.5 days", "value": "–58%"}, {"measurement": "Change in systemic exposure with acute rifampin exposure", "setting": "[5]; rifampin 600 mg once daily, 1–2 doses", "value": "+500%"}]}
{"smiles": "Cc1ncc2n1-c1ccc(Cl)cc1C(c1ccccc1F)=NC2", "note": "[midazolam]", "values": [{"measurement": "Toxicities attributable to the drug during the clinical study", "setting": "[6]", "value": "no toxicities were observed"}]}
{"smiles": "CO[C@H]1/C=C/O[C@@]2(C)Oc3c(C)c(O)c4c(O)c(c(/C=N/N5CCN(C)CC5)c(O)c4c3C2=O)NC(=O)/C(C)=C\\C=C\\[C@H](C)[C@H](O)[C@@H](C)[C@@H](O)[C@@H](C)[C@H](OC(C)=O)[C@@H]1C", "note": "[rifampin]", "values": [{"measurement": "Reduction of intracellular uptake of SG by OATP1B1", "setting": "OATP1B1 [1]; [10]", "value": 92, "unit": "%"}, {"measurement": "Inhibition of E2G uptake by human OATP1B1", "setting": "OATP1B1 [1]; [11]", "value": "strongly inhibited"}, {"measurement": "Reduction of intracellular uptake of SG by Oatp1b2", "setting": "Oatp1b2; [10]", "value": 97, "unit": "%"}, {"measurement": "Inhibition of E2G uptake by mouse Oatp1b2", "setting": "Oatp1b2; [11]", "value": "strongly inhibited"}, {"measurement": "Effect of rifampin on OATP1B1-mediated basal-to-apical translocation of SG", "setting": "OATP1B1 [7]", "value": "diminished"}, {"measurement": "Toxicities attributable to the drug during the clinical study", "setting": "[6]", "value": "no toxicities were observed"}, {"measurement": "Plasma Cmax of unbound rifampin", "setting": "[5]", "value": "~1.3 μM and 1.1 mg/L"}, {"measurement": "Substrate-dependent variation in IC50 values for inhibition of OATP1B1", "setting": "OATP1B1 [8]", "value": "up to 12 fold"}]}
